Data: ChEMBL document CHEMBL2203168, “Amine linked flavonoid dimers as modulators for P-glycoprotein-based multidrug resistance: structure-activity relationship and mechanism of modulation” (J Med Chem, 2012)

What was measured:
[1] = organism: Homo sapiens; test: Inhibition of P-gp-mediated paclitaxel resistance in human LCC6MDR cells assessed as fold decrease in paclitaxel IC50 for cytotoxic activity at 1 uM after 5 days by MTS assay relative to parental cells; assay type: cell-based
[2] = organism: Homo sapiens; test: Inhibition of P-gp-mediated paclitaxel resistance in human LCC6MDR cells assessed as fold decrease in paclitaxel IC50 for cytotoxic activity at 0.5 uM after 5 days by MTS assay relative to parental cells; assay type: cell-based
[3] = test system: MDR; test: Cytotoxicity against human MDA435/LCC6MDR cells expressing MDR after 72 hrs; assay type: functional, cell-based
Summary of the method: (§1)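 Cells seeded at 1 × 10⁴ per well in supplemented DMEM and given graded doses of dimer for 72 h at 37 °C, 5% CO₂. Survival measured and IC50 derived. N = 1–3 independent experiments, mean ± SEM.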

[4] = Cytotoxicity against human LCC-6 cells after 72 hrs; assay type: functional, cell-based; conditions: LCC-6, 72 h; summary of the method: as §1
[5] = test system: L929; test: Cytotoxicity against mouse L929 cells after 72 hrs; assay type: cell-based; conditions: L929, 72 h; summary of the method: as §1
[6] = Therapeutic index, ratio of IC50 for L929 cells to EC50 for reversing paclitaxel resistance in human MDA435/LCC6MDR cells; assay type: cell-based; conditions: L929 cells (IC50) and MDA435/LCC6MDR cells (EC50)
[7] = Reversal of P-gp-mediated paclitaxel-resistance in human LCC6MDR cells after 5 days by MTS assay; assay type: cell-based; conditions: 120 h

Row | SMILES | Ratio [1] | Ratio [2] | IC50 [3] [µM] | IC50 [4] [µM] | IC50 [5] [µM] | selectivity ratio [6] | EC50 [7] [µM]
1 | CC(C)(C)CC(=O)N(CCOCCOc1ccc(-c2cc(=O)c3ccccc3o2)cc1)CCOCCOc1ccc(-c2cc(=O)c3ccccc3o2)cc1 | 72.9 | 18.9 | > 100 | > 100 | > 100 | – | –
2 | O=c1cc(-c2ccc(OCCOCCNCCOCCOc3ccc(-c4cc(=O)c5ccccc5o4)cc3)cc2)oc2ccccc12 | 139 | 72.9 | 2.4 | 3.3 | 5.9 | 19.3 | 0.305
3 | COc1cc(-c2cc(=O)c3ccccc3o2)ccc1OCCOCCN(CCOCCOc1ccc(-c2cc(=O)c3ccccc3o2)cc1OC)C(=O)OC(C)(C)C | 16.8 | 8.7 | 6.9 | 8.3 | 33.3 | – | –
4 | CC(C)(C)OC(=O)N(CCOCCOc1ccc(-c2cc(=O)c3cc(F)ccc3o2)cc1)CCOCCOc1ccc(-c2cc(=O)c3cc(F)ccc3o2)cc1 | 31.9 | 11.3 | > 100 | > 100 | > 100 | – | –
5 | O=c1cc(-c2ccc(OCCOCCN(CCCc3ccccc3)CCOCCOc3ccc(-c4cc(=O)c5ccccc5o4)cc3)cc2)oc2ccccc12 | 56.7 | 12.5 | > 100 | > 100 | 9.5 | 38 | 0.25
6 | O=c1cc(-c2ccc(OCCOCCN(CCOCCOc3ccc(-c4cc(=O)c5ccccc5o4)cc3)Cc3ccc([N+](=O)[O-])cc3)cc2)oc2ccccc12 | 128 | 43.7 | > 90 | 86.8 | 88 | 466 | 0.189
7 | CC(C)(C)OC(=O)N(CCOCCOc1ccc(-c2oc3ccccc3c(=O)c2OCc2ccccc2)cc1)CCOCCOc1ccc(-c2oc3ccccc3c(=O)c2OCc2ccccc2)cc1 | 1.2 | 1.1 | > 100 | > 100 | – | – | –
8 | CCOC(=O)CCN(CCOCCOc1ccc(-c2cc(=O)c3ccccc3o2)cc1)CCOCCOc1ccc(-c2cc(=O)c3ccccc3o2)cc1 | 43.7 | 5.3 | 17.7 | 13.5 | 18.1 | – | –
9 | C/C=C/C[C@@H](C)C(=O)[C@H]1C(=O)N[C@@H](C(C)C)C(=O)N(C)CC(=O)N(C)[C@@H](CC(C)C)C(=O)N[C@@H](C(C)C)C(=O)N(C)[C@@H](CC(C)C)C(=O)N[C@@H](C)C(=O)N[C@H](C)C(=O)N(C)[C@@H](CC(C)C)C(=O)N(C)[C@@H](CC(C)C)C(=O)N(C)[C@@H](C(C)C)C(=O)N1C [VALSPODAR] | 85.1 | – | 14.6 | 25.3 | > 100 | – | –
10 | O=C(c1ccccc1)N(CCOCCOc1ccc(-c2cc(=O)c3ccccc3o2)cc1)CCOCCOc1ccc(-c2cc(=O)c3ccccc3o2)cc1 | 42.5 | 7.5 | > 100 | > 100 | 95 | – | –
11 | Cc1ccc(S(=O)(=O)N(CCOCCOc2ccc(-c3cc(=O)c4ccccc4o3)cc2)CCOCCOc2ccc(-c3cc(=O)c4ccccc4o3)cc2)cc1 | 21.6 | 5.8 | > 100 | > 100 | > 100 | – | –
12 | O=c1cc(-c2ccc(OCCOCCN(CCOCCOc3ccc(-c4cc(=O)c5ccccc5o4)cc3)Cc3cccc(F)c3)cc2)oc2ccccc12 | 118 | 36.5 | > 100 | > 100 | > 87 | > 337 | 0.258
13 | CC(C)(C)OC(=O)N(CCOCCOc1ccc(-c2cc(=O)c3ccccc3o2)cc1)CCOCCOc1ccc(-c2cc(=O)c3ccccc3o2)cc1 | 69.6 | 11.1 | 6.2 | 8 | 11.1 | 34.7 | 0.32
14 | CS(=O)(=O)N(CCOCCOc1ccc(-c2cc(=O)c3ccccc3o2)cc1)CCOCCOc1ccc(-c2cc(=O)c3ccccc3o2)cc1 | 20.1 | 12.8 | 42.6 | 27.5 | 13.4 | – | –
15 | O=c1cc(-c2ccc(OCCOCCN(CCOCCOc3ccc(-c4cc(=O)c5ccccc5o4)cc3)Cc3ccccc3F)cc2)oc2ccccc12 | 102 | 43.7 | > 100 | > 100 | > 100 | > 559 | 0.179
16 | O=c1cc(-c2ccc(OCCOCCN(CCOCCOc3ccc(-c4cc(=O)c5ccccc5o4)cc3)Cc3ccncc3)cc2)oc2ccccc12 | 27.8 | 6.9 | > 100 | > 100 | 26.4 | – | –
17 | Cc1ccc2oc(-c3ccc(OCCOCCNCCOCCOc4ccc(-c5cc(=O)c6cc(C)ccc6o5)cc4)cc3)cc(=O)c2c1 | 139 | 13.9 | 7 | 7.5 | 6 | – | –
18 | Cc1ccc2oc(-c3ccc(OCCOCCN(CCOCCOc4ccc(-c5cc(=O)c6cc(C)ccc6o5)cc4)C(=O)OC(C)(C)C)cc3)cc(=O)c2c1 | 139 | 9.6 | > 100 | > 100 | > 100 | – | –

Row | SMILES | Ratio [1] | Ratio [2] | IC50 [3] [µM] | IC50 [4] [µM] | IC50 [5] [µM] | selectivity ratio [6] | EC50 [7] [µM]
19 | COc1cccc2oc(-c3ccc(OCCOCCNCCOCCOc4ccc(-c5cc(=O)c6c(OC)cccc6o5)cc4)cc3)cc(=O)c12 | 1.2 | 1.2 | 10.2 | 8.8 | – | – | –
20 | O=c1cc(-c2ccc(OCCOCCNCCOCCOc3ccc(-c4cc(=O)c5cc(F)ccc5o4)cc3)cc2)oc2ccc(F)cc12 | 109 | 72.9 | 3.3 | 5.3 | 5.7 | – | –
21 | COC(=O)c1ccc(CN(CCOCCOc2ccc(-c3cc(=O)c4ccccc4o3)cc2)CCOCCOc2ccc(-c3cc(=O)c4ccccc4o3)cc2)cc1 | 18.9 | 2.1 | 64.8 | 33.3 | 11.4 | – | –
22 | O=c1cc(-c2ccc(OCCOCCOCCOCCOc3ccc(-c4cc(=O)c5ccccc5o4)cc3)cc2)oc2ccccc12 | 17.2 | 6.2 | – | – | – | – | –
23 | CC(=O)O[C@H]1C(=O)[C@@]2(C)[C@H]([C@H](OC(=O)c3ccccc3)[C@]3(O)C[C@H](OC(=O)[C@H](O)[C@@H](NC(=O)c4ccccc4)c4ccccc4)C(C)=C1C3(C)C)[C@]1(OC(C)=O)CO[C@@H]1C[C@@H]2O | 1 | – | – | – | – | – | –
24 | O=c1cc(-c2ccc(OCCOCCN(CCOCCOc3ccc(-c4cc(=O)c5ccccc5o4)cc3)Cc3ccc(F)cc3)cc2)oc2ccccc12 | 109 | 31.2 | > 83 | > 100 | 19.7 | 77.3 | 0.255
25 | O=C(O)CCC(=O)N(CCOCCOc1ccc(-c2cc(=O)c3ccccc3o2)cc1)CCOCCOc1ccc(-c2cc(=O)c3ccccc3o2)cc1 | 0.9 | 1.1 | > 100 | 78.4 | – | – | –
26 | O=c1cc(-c2ccc(OCCOCCN(CCOCCOc3ccc(-c4cc(=O)c5ccccc5o4)cc3)Cc3ccc(C(F)(F)F)cc3)cc2)oc2ccccc12 | 90.1 | 37.3 | > 100 | > 100 | 32.7 | 218 | 0.15
27 | COc1cc(-c2cc(=O)c3ccccc3o2)ccc1OCCOCCNCCOCCOc1ccc(-c2cc(=O)c3ccccc3o2)cc1OC | 1.1 | 0.8 | 23.8 | 12.8 | – | – | –
28 | O=c1cc(-c2ccc(OCCOCCN(CCOCCOc3ccc(-c4cc(=O)c5ccccc5o4)cc3)Cc3ccc(F)c(F)c3)cc2)oc2ccccc12 | 109 | 49.3 | 33.6 | 32.5 | 42.2 | – | –
29 | O=c1c(OCc2ccccc2)c(-c2ccc(OCCOCCNCCOCCOc3ccc(-c4oc5ccccc5c(=O)c4OCc4ccccc4)cc3)cc2)oc2ccccc12 | 128 | 54.7 | 4.4 | 4.3 | 4.2 | – | –
30 | COc1cccc2oc(-c3ccc(OCCOCCN(CCOCCOc4ccc(-c5cc(=O)c6c(OC)cccc6o5)cc4)C(=O)OC(C)(C)C)cc3)cc(=O)c12 | 109 | 14.9 | 5.4 | 4.6 | 5.5 | – | –
31 | O=c1cc(-c2ccc(OCCOCCN(CCOCCOc3ccc(-c4cc(=O)c5ccccc5o4)cc3)Cc3ccccn3)cc2)oc2ccccc12 | 95.7 | 15.8 | 29.7 | 10 | 10 | – | –
32 | CN(C)c1cccc2c(S(=O)(=O)N(CCOCCOc3ccc(-c4cc(=O)c5ccccc5o4)cc3)CCOCCOc3ccc(-c4cc(=O)c5ccccc5o4)cc3)cccc12 | 1.3 | 1.4 | > 100 | > 100 | – | – | –
33 | O=C1c2ccccc2C(=O)N1CCN(CCOCCOc1ccc(-c2cc(=O)c3ccccc3o2)cc1)CCOCCOc1ccc(-c2cc(=O)c3ccccc3o2)cc1 | 118 | 9.6 | 4.9 | 8.6 | 17 | – | –
34 | O=c1cc(-c2ccc(OCCOCCN(CCOCCOc3ccc(-c4cc(=O)c5ccccc5o4)cc3)Cc3cc(F)c(F)c(F)c3)cc2)oc2ccccc12 | 80.6 | 3.3 | > 100 | > 75 | > 100 | – | –
35 | C[C@H](N)C(=O)N(CCOCCOc1ccc(-c2cc(=O)c3ccccc3o2)cc1)CCOCCOc1ccc(-c2cc(=O)c3ccccc3o2)cc1 | 0.9 | 1 | 4.6 | 4.4 | – | – | –
36 | O=c1cc(-c2ccc(OCCOCCN(CCO)CCOCCOc3ccc(-c4cc(=O)c5ccccc5o4)cc3)cc2)oc2ccccc12 | 32.6 | 5 | 14.8 | 10.7 | 6.9 | – | –
